Experimental data: paper PMC2195664 (The Journal of Experimental Medicine, 1999)
Like-named read-outs stand apart in the source and are kept apart here. Ends that are not written are not given here. * marks the point of attachment. Biotin = O=C1N[C@H]2[C@H](CS[C@H]2CCCCC(=O)*)N1

Tests used:
[1] = system: 3C3 mouse NK T cell hybridoma; assay: Competition for α-GalCer presentation by plate-bound mCD1 to 3C3 hybridoma; format: cell-based; details: 1 μg/well mCD1 preincubated with 25 ng/well α-GalCer
[2] = target: T1, mCD1 (Mus musculus, UniProt P11609); assay: SPR; format: binding
[3] = target: T2, hCD1d (Homo sapiens, UniProt P15813); assay: SPR; format: binding
[4] = system: 3C3 mouse NK T cell hybridoma; assay: Antigen presentation by plate-bound mCD1 to 3C3 hybridoma, IL-2 release ELISA; format: cell-based; details: 1 μg/well plate-bound mCD1 preincubated with 100 ng lipid
Method in brief: (§1)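 Soluble CD1d–β2m heterodimers came from stably cotransfected Drosophila SC2 cells induced 3 d with 0.7 mM CuSO₄, purified on Ni-NTA then Mono Q. Plates were coated 2 h at 37°C with 1 µg/well protein premixed with lipid in PBS. Controls were protein with DMSO (0.25–1% final) or lipid alone. After five PBS washes, 5 × 10⁴ 3C3 cells/well were added; IL-2 was measured by ELISA after 16 h.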

[5] = system: 3C3 mouse NK T cell hybridoma; assay: Antigen presentation by plate-bound hCD1d to 3C3 hybridoma, IL-2 release ELISA; format: cell-based; details: 1 μg/well plate-bound hCD1d preincubated with 100 ng lipid
Method in brief: as §1

[6] = system: 3C3 mouse NK T cell hybridoma; format: cell-based; details: mCD1+ A20 cells pulsed with 100 ng/ml lipid; 16 h
[7] = system: DN3A4-1.2 NK T hybridoma; assay: Stimulation of 1.2 hybridoma by plates coated with soluble CD1d, IL-2 release; format: cell-based, mouse; details: 50 ng/well α-GalCer
Method in brief: (§2)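 Plates were coated 2 h at 37°C with 1 µg/well soluble mCD1 or hCD1d (insect-cell-derived), either alone or premixed in PBS with 50 ng/well α-GalCer. After five PBS washes, 5 × 10⁴ hybridoma cells/well were added. IL-2 was quantified after 16 h by sandwich ELISA against a recombinant IL-2 standard (detection limit 0.1 U/ml). Representative of five experiments.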

[8] = system: N38-2C12 NK T hybridoma; assay: Stimulation of 2C12 hybridoma by plates coated with soluble CD1d, IL-2 release; format: cell-based, mouse; details: 50 ng/well α-GalCer
Method in brief: as §2

[9] = system: Vα14+ mouse NK T cell hybridomas N38-2H4 and DN3A4-1.4; assay: Recognition of antigen on immobilized mCD1 by Vβ7; format: cell-based; details: data not shown
[10] = Solubility in aqueous solution; format: physicochemical; details: must be dissolved in DMSO-containing solutions
[11] = system: mCD1-restricted CTLs; details: cited from earlier work
[12] = target: T1, mCD1; format: binding; details: competitor preincubated with protein in solution
[13] = target: T2, hCD1d; format: binding; details: competitor preincubated with protein in solution
[14] = system: 3C3 mouse NK T cell hybridoma; assay: Competition for α-GalCer presentation by plate-bound hCD1d; format: cell-based; details: data not shown
Method in brief: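 Gangliosides dissolved in PBS were added to soluble insect-cell-derived hCD1d before α-GalCer. The mixture was coated onto plates 2 h at 37°C and washed five times in PBS. 3C3 hybridoma cells (5 × 10⁴/well) were cultured 16 h, and IL-2 was measured by ELISA.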

[15] = target: T1, mCD1; assay: SPR competition: mCD1 binding to biotin-P99 chip; details: mCD1 1.8–2 μM
[16] = system: NK T cells; details: cited from earlier work
[17] = target: T3, soluble mCD1–mβ2m heterodimer (mouse, UniProt P11609 22-305; P01887 21-119); assay: SPR
T3 sequence (looked up) 1: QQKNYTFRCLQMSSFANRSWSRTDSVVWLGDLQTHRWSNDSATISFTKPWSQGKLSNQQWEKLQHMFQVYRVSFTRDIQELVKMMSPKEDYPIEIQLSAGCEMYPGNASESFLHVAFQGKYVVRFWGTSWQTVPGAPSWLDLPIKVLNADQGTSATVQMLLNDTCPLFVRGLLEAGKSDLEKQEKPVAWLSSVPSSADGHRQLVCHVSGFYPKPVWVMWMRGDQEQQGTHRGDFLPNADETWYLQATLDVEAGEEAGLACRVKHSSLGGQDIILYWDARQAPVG
T3 sequence (looked up) 2: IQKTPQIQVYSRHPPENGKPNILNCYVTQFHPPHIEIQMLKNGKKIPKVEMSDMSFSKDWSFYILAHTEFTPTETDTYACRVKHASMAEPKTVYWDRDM

CC(=O)N[C@H]1[C@H](O[C@H]2[C@@H](O)[C@@H](CO)O[C@@H](O[C@@H]([C@H](O)[C@@H](O)C=O)[C@H](O)CO)[C@@H]2O)O[C@H](CO[C@]2(C(=O)O)C[C@H](O)[C@@H](NC(C)=O)[C@H]([C@H](O)[C@H](O)CO)O2)[C@@H](O)[C@@H]1O[C@@H]1O[C@H](CO)[C@H](O)[C@H](O[C@]2(C(=O)O)C[C@H](O)[C@@H](NC(C)=O)[C@H]([C@H](O)[C@H](O)CO)O2)[C@H]1O [disialyllacto-N-tetraose, α-Neu5Ac-[2→3]-β-Gal-[1→3]-(α-Neu5Ac-[2→6])-β-GlcNac-[1→3]-β-Gal-[1→4]-Glc]
inhibition of α-GalCer presentation [1]: did not inhibit | inhibition of α-GalCer presentation ([1]; listed as control hexasaccharide): has no effect

CCCCCCCCCCCCCCCCCCCCCCCCCC(=O)N[C@@H](CO[C@H]1O[C@H](CO)[C@H](O)[C@H](O)[C@H]1O)[C@H](O)[C@H](O)CCCCCCCCCCCCCC [α-GalCer, α-galactosyl ceramide]
koff ([2]; read-out: k off (fast)): 0.1 s⁻¹ | koff ([2]; read-out: k off (slow)): 0.004 s⁻¹ | koff ([3]; read-out: k off (fast)): 0.08 s⁻¹ | koff ([3]; read-out: k off (slow)): 0.004 s⁻¹ | presentation to 3C3 hybridoma (IL-2 release) [4]: could both present | presentation to 3C3 hybridoma (IL-2 release) [5]: could both present | presentation to 3C3 hybridoma (IL-2 release) [6]: can present | effect on response to plate-bound CD1d [7]: can be enhanced | effect on response to plate-bound CD1d [8]: can be enhanced | recognition when presented by immobilized mCD1 [9]: could recognize | solubility [10]: much less soluble than the gangliosides | effect on ovalbumin peptide recognition [11]: did not affect

GD1a
inhibition of mCD1 binding to biotin–α-GalCer or biotin–β-GalCer chip [12]: could inhibit | inhibition of hCD1d binding to biotin–α-GalCer or biotin–β-GalCer chip [13]: could inhibit | inhibition of α-GalCer presentation [1]: could inhibit | inhibition of α-GalCer presentation [14]: could inhibit

YEHDFHHIREWGNHWKNCLAVM [P99]
inhibition of mCD1 binding to biotin–α-GalCer or biotin–β-GalCer chip [12]: does not affect | inhibition of mCD1 binding to immobilized biotin-P99 [15]: inhibited by increasing concentrations | prevention of α-GalCer recognition by NK T cells [16]: neither P99 nor an ovalbumin peptide could prevent

Biotin-YEHDFHHIREWGNHWKNCLAVM [NH2 terminus biotinylated P99 peptide]
koff [17]: 0.005 to 0.008 s⁻¹
